In ChEMBL document CHEMBL1781987, “Nobilamides A-H, long-acting transient receptor potential vanilloid-1 (TRPV1) antagonists from mollusk-associated bacteria” (J Med Chem, 2011):
The source made the active and inactive calls. The calls are words filed in the database; no cut-off is given here. Bridge positions count the residues as written; N and C are the ends. Square brackets hold non-standard residues; d marks the D form. Peptide text beside a SMILES is read from it. * marks the point of attachment. d(aThr) = C[C@@H](O)[C@@H](N)C(=O)O; Dhb = C/C=C(\N)C(=O)O; Propionyl = CCC(=O)*

Columns and labels:
[1] = molecular target: Transient receptor potential cation channel subfamily V member 1 (Mus musculus) (UniProt Q704Y3); test: Antagonist activity at TRPV1 channel in C57B1 mouse dorsal root ganglion cells assessed as inhibition of capsaicin-induced calcium flux at 125 uM after 5 mins by fluorometric analysis in presence of at 25 mM of KCl; format: functional, tissue-based
Chain of Transient receptor potential cation channel subfamily V member 1 (Mus musculus) (Q704Y3 whole entry): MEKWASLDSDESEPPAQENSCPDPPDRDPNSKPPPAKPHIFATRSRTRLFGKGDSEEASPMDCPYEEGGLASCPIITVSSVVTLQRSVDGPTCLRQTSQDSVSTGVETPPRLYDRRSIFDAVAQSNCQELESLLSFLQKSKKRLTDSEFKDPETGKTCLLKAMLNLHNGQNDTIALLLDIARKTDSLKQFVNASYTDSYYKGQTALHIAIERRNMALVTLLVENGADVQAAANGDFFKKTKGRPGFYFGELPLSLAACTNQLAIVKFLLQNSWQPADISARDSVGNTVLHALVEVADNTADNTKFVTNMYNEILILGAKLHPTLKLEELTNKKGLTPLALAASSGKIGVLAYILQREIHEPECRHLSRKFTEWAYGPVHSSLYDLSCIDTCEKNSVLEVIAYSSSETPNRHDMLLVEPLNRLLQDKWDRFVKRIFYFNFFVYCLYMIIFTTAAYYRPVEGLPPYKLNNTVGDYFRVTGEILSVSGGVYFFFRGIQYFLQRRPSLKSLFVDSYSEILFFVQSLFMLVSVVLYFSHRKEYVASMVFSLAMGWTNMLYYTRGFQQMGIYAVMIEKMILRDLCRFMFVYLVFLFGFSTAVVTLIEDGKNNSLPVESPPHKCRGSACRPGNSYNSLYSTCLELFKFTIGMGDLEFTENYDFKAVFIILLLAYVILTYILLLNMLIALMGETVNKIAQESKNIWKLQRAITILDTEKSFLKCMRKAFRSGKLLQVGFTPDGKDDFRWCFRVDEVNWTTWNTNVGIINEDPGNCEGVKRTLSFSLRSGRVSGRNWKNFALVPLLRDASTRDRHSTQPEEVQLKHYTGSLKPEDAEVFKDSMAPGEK
Outline: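 Mouse C57B1 cervical/lumbar DRG neurons, Fura-2 AM calcium imaging at 20–25°C, each neuron analysed separately. […] Final 25 or 100 mM KCl pulses check viability.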

[2] = molecular target: Transient receptor potential cation channel subfamily V member 1 (Mus musculus) (UniProt Q704Y3); test: Antagonist activity at TRPV1 channel in C57B1 mouse dorsal root ganglion cells assessed as inhibition of capsaicin-induced calcium flux at 125 uM after 3 hrs by fluorometric analysis; format: functional, tissue-based
[3] = molecular target: Transient receptor potential cation channel subfamily V member 1 (Mus musculus) (UniProt Q704Y3); test: Antagonist activity at TRPV1 channel in C57B1 mouse dorsal root ganglion cells assessed as inhibition of capsaicin-induced calcium flux at 125 uM after 3 hrs by fluorometric analysis in presence of 10 ug/ml translational inhibitor cycloheximide; format: functional, tissue-based
[4] = molecular target: Transient receptor potential cation channel subfamily V member 1 (Mus musculus) (UniProt Q704Y3); test: Antagonist activity at TRPV1 channel in C57B1 mouse dorsal root ganglion cells assessed as inhibition of capsaicin-induced calcium flux at 125 uM after 3 hrs by fluorometric analysis in presence of 5.6 ug/ml trafficking inhibitor brefeldin A; format: functional, tissue-based
[5] = molecular target: Transient receptor potential cation channel subfamily V member 1 (Mus musculus) (UniProt Q704Y3); test: Antagonist activity at TRPV1 channel in C57B1 mouse dorsal root ganglion cells assessed as inhibition of capsaicin-induced calcium flux at 125 uM after 3 hrs by fluorometric analysis in presence of 6.3 ug/ml transcriptional inhibitor actinomycin D; format: functional, tissue-based
[6] = tested on: Transient receptor potential cation channel subfamily V member 1 (Homo sapiens), Q8NER1 [E600V]; test: Antagonist activity at human TRPV1 E600V mutant expressed in HEK293 cell assessed as inhibition of capsaicin-induced calcium flux at 375 uM for 30 mins before capsaicin challenge measured after 48 hrs by fluorometric analysis; format: functional, cell-based
Chain of Transient receptor potential cation channel subfamily V member 1 (Homo sapiens), Q8NER1 [E600V] (Q8NER1 whole entry E600V): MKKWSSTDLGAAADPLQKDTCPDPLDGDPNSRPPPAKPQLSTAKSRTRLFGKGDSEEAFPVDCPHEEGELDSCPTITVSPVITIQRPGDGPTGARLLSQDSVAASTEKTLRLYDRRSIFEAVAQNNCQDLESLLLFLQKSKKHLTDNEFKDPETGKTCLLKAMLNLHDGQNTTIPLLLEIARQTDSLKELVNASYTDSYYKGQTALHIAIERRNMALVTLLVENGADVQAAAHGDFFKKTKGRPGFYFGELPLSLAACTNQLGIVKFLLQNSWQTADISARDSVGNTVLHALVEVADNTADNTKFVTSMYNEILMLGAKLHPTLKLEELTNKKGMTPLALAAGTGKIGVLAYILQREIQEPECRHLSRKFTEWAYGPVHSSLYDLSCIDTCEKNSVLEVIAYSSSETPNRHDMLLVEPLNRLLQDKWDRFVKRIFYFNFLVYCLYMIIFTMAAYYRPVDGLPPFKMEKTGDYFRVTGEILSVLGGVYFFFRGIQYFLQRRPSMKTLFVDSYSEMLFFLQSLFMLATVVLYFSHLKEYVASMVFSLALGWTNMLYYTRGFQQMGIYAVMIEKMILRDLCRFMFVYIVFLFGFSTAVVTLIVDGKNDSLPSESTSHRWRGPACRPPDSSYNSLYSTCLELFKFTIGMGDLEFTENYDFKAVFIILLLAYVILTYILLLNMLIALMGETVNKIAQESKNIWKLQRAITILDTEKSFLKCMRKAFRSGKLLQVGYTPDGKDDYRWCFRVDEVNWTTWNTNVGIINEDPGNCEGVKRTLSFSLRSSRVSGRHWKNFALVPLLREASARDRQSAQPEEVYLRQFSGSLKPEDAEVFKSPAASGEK
Outline: (§1)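 HEK-293 cells on gelatin-coated plates transiently transfected with human TRPV1 mutant plasmid (200 ng/well, lipofection 4 h), then grown 48 h. Fluo-4 loaded at 37°C. […] Fluorescence read 1 min; initial rate (ΔF/sec) and ΔFmax compared with capsaicin-only control.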

[7] = tested on: Transient receptor potential cation channel subfamily V member 1 (Homo sapiens), Q8NER1 [F660A]; test: Antagonist activity at human TRPV1 F660A mutant expressed in HEK293 cell assessed as inhibition of capsaicin-induced calcium flux at 375 uM for 30 mins before capsaicin challenge measured after 48 hrs by fluorometric analysis; format: functional, cell-based; outline: as §1
Chain of Transient receptor potential cation channel subfamily V member 1 (Homo sapiens), Q8NER1 [F660A] (Q8NER1 whole entry F660A): as the sequence (Q8NER1 whole entry E600V) above, with V600E, F660A counted along it

[8] = molecular target: T1, Transient receptor potential cation channel subfamily V member 1 (Homo sapiens, UniProt Q8NER1); test: Antagonist activity at human TRPV1 expressed in human BEAS-2B cells assessed as inhibition of capsaicin-induced calcium flux at 25 to 1000 uM co-treated with 2.5 uM capsaicin measured after 30 mins by fluorometric analysis; format: functional, cell-based
T1 sequence (Q8NER1 whole entry): as the sequence (Q8NER1 whole entry E600V) above, with V600E counted along it
Outline: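 BEAS-2B cells stably overexpressing human TRPV1, grown to confluence in LHC-9. Loaded 1 h at ~22°C in the dark with Fluo-4 reagent, then washed into LHC-9 with 1 mM probenecid and Trypan Red. […] Fluorescence followed 1 min; rate and ΔFmax versus capsaicin-only control.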

[9] = molecular target: T1, Transient receptor potential cation channel subfamily V member 1; test: Antagonist activity at human TRPV1 expressed in human BEAS-2B cells assessed as inhibition of capsaicin-induced calcium flux at 25 to 1000 uM preincubated for 30 mins before 2.5 uM capsaicin challenge measured after 1 min by fluorometric analysis; format: functional, cell-based
Outline: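 Human TRPV1-expressing BEAS-2B cells loaded with Fluo-4 (1 h, ~22°C, dark), then washed into LHC-9 with 1 mM probenecid and Trypan Red containing compound. […] Ca2+ signal tracked 1 min; initial rate and ΔFmax relative to capsaicin-only cells.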

[10] = tested on: Transient receptor potential cation channel subfamily V member 1 (Homo sapiens), Q8NER1 [C621A]; test: Antagonist activity at human TRPV1 C621A mutant expressed in HEK293 cell assessed as inhibition of capsaicin-induced calcium flux at 375 uM for 30 mins before capsaicin challenge measured after 48 hrs by fluorometric analysis; format: functional, cell-based; outline: as §1
Chain of Transient receptor potential cation channel subfamily V member 1 (Homo sapiens), Q8NER1 [C621A] (Q8NER1 whole entry C621A): as the sequence (Q8NER1 whole entry E600V) above, with V600E, C621A counted along it

[11] = tested on: Transient receptor potential cation channel subfamily V member 1 (Homo sapiens), Q8NER1 [C578A]; test: Antagonist activity at human TRPV1 C578A mutant expressed in HEK293 cell assessed as inhibition of capsaicin-induced calcium flux at 375 uM for 30 mins before capsaicin challenge measured after 48 hrs by fluorometric analysis; format: functional, cell-based; outline: as §1
Chain of Transient receptor potential cation channel subfamily V member 1 (Homo sapiens), Q8NER1 [C578A] (Q8NER1 whole entry C578A): as the sequence (Q8NER1 whole entry E600V) above, with C578A, V600E counted along it

[12] = tested on: Transient receptor potential cation channel subfamily V member 1 (Homo sapiens), Q8NER1 [N604A]; test: Antagonist activity at human TRPV1 N604A mutant expressed in HEK293 cell assessed as inhibition of capsaicin-induced calcium flux at 375 uM for 30 mins before capsaicin challenge measured after 48 hrs by fluorometric analysis; format: functional, cell-based; outline: as §1
Chain of Transient receptor potential cation channel subfamily V member 1 (Homo sapiens), Q8NER1 [N604A] (Q8NER1 whole entry N604A): as the sequence (Q8NER1 whole entry E600V) above, with V600E, N604A counted along it

[13] = tested on: Transient receptor potential cation channel subfamily V member 1 (Homo sapiens), Q8NER1 [E649A]; test: Antagonist activity at human TRPV1 E649A mutant expressed in HEK293 cell assessed as inhibition of capsaicin-induced calcium flux at 375 uM for 30 mins before capsaicin challenge measured after 48 hrs by fluorometric analysis; format: functional, cell-based; outline: as §1
Chain of Transient receptor potential cation channel subfamily V member 1 (Homo sapiens), Q8NER1 [E649A] (Q8NER1 whole entry E649A): as the sequence (Q8NER1 whole entry E600V) above, with V600E, E649A counted along it

[14] = molecular target: T1, Transient receptor potential cation channel subfamily V member 1; conditions: HEK293, 375 uM
[15] = molecular target: T1, Transient receptor potential cation channel subfamily V member 1; conditions: HEK293, 375 uM; remark: listed apart in the source
[16] = molecular target: T1, Transient receptor potential cation channel subfamily V member 1; conditions: HEK293, 375 uM; remark: listed apart in the source

Row | Compound | inhibition [1] | inhibition [2] | inhibition [3] | inhibition [4] | inhibition [5] | inhibition [6] | inhibition [7] | inhibition [8] | inhibition [9] | inhibition [10] | inhibition [11] | inhibition [12] | inhibition [13] | inhibition [14] | inhibition [15] | inhibition [16]
1 | C/C=C(\NC(=O)[C@H](C)NC(=O)[C@@H](NC(=O)[C@H](NC(=O)[C@H](Cc1ccccc1)NC(=O)[C@@H](CC(C)C)NC(=O)[C@@H](Cc1ccccc1)NC(C)=O)[C@@H](C)O)C(C)C)C(=O)O (Ac-[dF][dL]F[d(aThr)]VA[Dhb]-OH) | Active | inactive | inactive | inactive | inactive | – | – | – | – | – | – | – | – | – | – | –
2 | C/C=C(\NC(=O)[C@H](C)NC(=O)[C@@H](NC(=O)[C@H](NC(=O)[C@H](Cc1ccccc1)NC(=O)[C@@H](CC(C)C)NC(=O)[C@@H](Cc1ccccc1)NC(=O)CC)[C@@H](C)O)C(C)C)C(=O)O (Propionyl-[dF][dL]F[d(aThr)]VA[Dhb]-OH) | – | – | – | – | – | Active | inactive | Active | Active | inactive | inactive | Active | Active | Active | inactive | Active
3 | C/C=C1\NC(=O)[C@H](C)NC(=O)[C@H](C(C)C)NC(=O)[C@H](NC(=O)[C@H](Cc2ccccc2)NC(=O)[C@@H](CC(C)C)NC(=O)[C@@H](Cc2ccccc2)NC(=O)CC)[C@@H](C)OC1=O (Propionyl-[dF][dL]F[d(aThr)]VA[Dhb]; ester 4-C) | – | – | – | – | – | Active | inactive | Active | Active | inactive | inactive | Active | Active | – | – | –
